pIC50: −log10 of the molar value. Each block holds one compound with its values, some of them ahead of it. Calls of active or inactive are those of the source. The calls are words filed in the database; no cut-off is given here.
Tests used:
K562 = experiment: Growth inhibition of human K562 cells after 24 to 72 hrs by MTT assay; format: functional, cell-based
Method in brief: (§1)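 Leukemic lines in medium with 50 µM β-mercaptoethanol, 25 mM Hepes pH 7.4, antibiotics and 10% heat-inactivated FCS (Daudi 20% FCS; Lucena-1 kept with 60 nM vincristine to maintain MDR phenotype). Cells exposed to compound for 24, 48 or 72 h. Viability by MTT: 3 h at 37 °C, DMSO solubilisation, absorbance at 490 nm.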

HL-60 = experiment: Growth inhibition of human HL60 cells after 72 hrs by MTT assay; format: functional, cell-based; settings: HL-60, 72 h
Method in brief: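 2 × 10⁴ cells/mL seeded in drug-free medium or medium with a range of compound concentrations, 72 h at 37 °C, 5% CO₂. MTT read-out: 3 h incubation, formazan dissolved in DMSO, A490. IC50 = concentration inhibiting growth by 50%. Mean of three independent experiments, triplicate wells.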

[1] = Growth inhibition of human K562-Lucena 1 cells after 24 to 72 hrs by MTT assay; format: functional; method in brief: as §1
Daudi = experiment: Growth inhibition of human Daudi cells after 24 to 72 hrs by MTT assay; format: functional, cell-based; method in brief: as §1
PBMC [2] = experiment: Growth inhibition of phytohemagglutinin-activated human PBMC cells after 24 to 72 hrs by MTT assay; format: cell-based
Raji = experiment: Growth inhibition of human Raji cells after 24 to 72 hrs by MTT assay; format: functional, cell-based; method in brief: as §1
Jurkat = experiment: Growth inhibition of human Jurkat cells after 24 to 72 hrs by MTT assay; format: functional, cell-based; method in brief: as §1
A549 = experiment: Growth inhibition of human A549 cells after 72 hrs by MTT assay; format: functional, cell-based; settings: A549, 72 h
Method in brief: (§2)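 Adherent lung cancer cells allowed to attach 24 h, then exposed to compound. 2 × 10⁴ cells/mL in drug-free or compound-containing medium, 72 h at 37 °C, 5% CO₂. MTT added, 3 h at 37 °C, formazan dissolved in DMSO, absorbance at 490 nm. IC50 from three independent experiments, each concentration in triplicate.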

NCI-H460 = experiment: Growth inhibition of human H460 cells after 72 hrs by MTT assay; format: functional, cell-based; settings: NCI-H460, 72 h; method in brief: as §2
[3] = Growth inhibition of human GLC4 cells after 72 hrs by MTT assay; format: functional, cell-based; settings: GLC4, 72 h; method in brief: as §2
PBMC [4] = experiment: Antiinflammatory activity in human PBMC assessed reduction of LPS-stimulated TNFalpha production at 25 uM after 2 hrs by ELISA; format: functional, cell-based
Method in brief: (§3)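 PBMC at 10⁶ cells/mL stimulated with 2 µg/mL E. coli 055:B5 LPS for 2 h at 37 °C, 5% CO₂, co-incubated with vehicle (0.5% DMSO in RPMI 1640) or compound at several concentrations. TNF-α measured in supernatants. Three experiments, mean ± SEM.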

PBMC [5] = experiment: Antiinflammatory activity in human PBMC assessed inhibition of LPS-stimulated TNFalpha production at 100 uM after 2 hrs by ELISA; format: functional; method in brief: as §3
[6] = Toxicity in LPS-stimulated human PBMC cells assessed as cell viability at 100 uM; format: cell-based

pIC50 (K562): 5.53
pIC50 (HL-60): 5.68
SMILES: O=C1C2=C(OC[C@@H]3c4cc5c(cc4O[C@H]23)OCO5)C(=O)c2c1ccc(O)c2O

pIC50 (K562): 5.46
pIC50 (HL-60): 6.40
SMILES: O=C1C2=C(C(=O)c3ccccc31)[C@H]1Oc3ccc([N+](=O)[O-])cc3[C@H]1CO2 (racemic)

pIC50 (K562): 5.17
pIC50 (HL-60): 5.31
SMILES: O=C1C2=C(C(=O)c3ccccc31)[C@H]1Oc3ccc(Cl)cc3[C@H]1CO2 (racemic)

pIC50 (K562): 5.24
pIC50 (HL-60): 5.31
SMILES: O=C1C2=C(C(=O)c3ccccc31)[C@H]1Oc3ccc(Br)cc3[C@H]1CO2 (racemic)

pIC50 (K562): 5.66
SMILES: COc1cc2c(cc1O)[C@H]1COC3=C(C(=O)c4ccccc4C3=O)[C@H]1O2 (racemic)

pIC50 (K562): 6.33
pIC50 (Daudi): 6.35
SMILES: CO[C@@]12[C@H](COC(N)=O)C3=C(C(=O)C(C)=C(N)C3=O)N1C[C@@H]1N[C@@H]12 [MITOMYCIN]
pIC50 [1]: 5.56
pIC50 (PBMC [2]): 5.39

pIC50 (K562): 5.78
pIC50 (HL-60): 5.70
pIC50 (Raji): 5.48
pIC50 (Jurkat): 5.17
pIC50 (Daudi): 5.51
pIC50 (A549): 4.95
pIC50 (NCI-H460): 4.89
SMILES: O=C1C2=C(C(=O)c3ccccc31)[C@H]1Oc3ccccc3[C@H]1CO2 [PTEROCARPANQUINONE]
pIC50 [1]: 5.56
pIC50 (PBMC [2]): < 4.70
pIC50 [3]: 5.29
inhibition (PBMC [4]): Active
inhibition at 100 µM (PBMC [5]): 100%
viability at 100 µM [6]: > 70%
